From ChEMBL document CHEMBL1159119, “Quiquelignan A-H, eight new lignoids from the rattan palm Calamus quiquesetinervius and their antiradical, anti-inflammatory and antiplatelet aggregation activities” (Bioorg Med Chem, 2010)

Assays:
[1] = tested on: RAW264.7; assay: Antiinflammatory activity in mouse RAW264.7 cells assessed as inhibition of LPS-induced NO production by Griess reagent method; type: functional, cell-based
Summary of the method: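 RAW 264.7 cells (1 × 10^5/well) in DMEM with 10% FBS, 5% CO2, 37 °C, pre-incubated overnight. Then 24 h with vehicle or compound (0.31–20.0 µg/mL; DMSO final 0.2% v/v) plus 1 µg/mL E. coli 0127:B8 LPS. Nitrite in supernatant mixed 1:1 with Griess reagent, 5 min, OD 540 nm. IC50 derived; triplicate, mean ± SE.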

[2] = Antioxidant activity assessed as hydroxyl radical scavenging activity by chemiluminescence assay; type: functional
Summary of the method: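 •OH generated from EDTA, FeSO4 and 3% H2O2 with indoxyl-b-glucuronide as the CL probe. Ultra-weak photon emission read on a high-sensitivity chemiluminescence analyzer. IC50 is the concentration inhibiting 50% of generated •OH. Trolox as positive control; triplicate.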

[3] = Antioxidant activity assessed as superoxide radical scavenging activity by chemiluminescence assay; type: functional
Summary of the method: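 O2•− generated by methylglyoxal plus arginine in PBS pH 7.4, with lucigenin as the CL probe. Ultra-weak photons counted by chemiluminescence analyzer. Trolox positive control; triplicate.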

[4] = Cytotoxicity against mouse RAW264.7 cells assessed as viable cells after 24 hrs by MTS assay in presence of LPS; type: cell-based; set-up: concentration or dose not given beside the values; settings: read-out: Activity
Summary of the method: (§1)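 RAW 264.7 cells treated 24 h with compound (0.31–20.0 µg/mL, DMSO 0.2% v/v final), without LPS or with 1 µg/mL LPS. MTS solution (16.7% in RPMI 1640) added for 10 min; absorbance read at 490 nm.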

[5] = Cytotoxicity against mouse RAW264.7 cells assessed as viable cells after 24 hrs by MTS assay; type: cell-based; set-up: concentration or dose not given beside the values; settings: read-out: Activity; summary of the method: as §1
[6] = Antiplatelet aggregatory activity in […] assessed as inhibition of collagen-induced platelet aggregation by aggregometry; type: functional; settings: Homo sapiens, Plasma
[7] = tested on: RAW264.7; assay: Ratio of IC50 for quercetin to IC50 for drug against LPS-induced NO release in mouse RAW264.7 cells by Griess reagent method; type: functional

| IC50 [1] | IC50 [2] | IC50 [3] | IC50 [6] | Structure (SMILES) | viability at 24 h [4] | viability at 24 h [5] | Ratio IC50 [7] |
| --- | --- | --- | --- | --- | --- | --- | --- |
| 20 µM | 27.5 µM | > 200 µM | 67.5 µM | COc1cc(C(=O)C(COC(=O)c2ccc(O)cc2)Oc2c(OC)cc(/C=C/COC(=O)c3ccc(O)cc3)cc2OC)cc(OC)c1O (stereo unspecified) | > 85% | > 85% | 2.7 |
| 101 µM | 19 µM | > 200 µM | > 100 µM | COc1cc(/C=C/COC(=O)c2ccc(O)cc2)ccc1O[C@@H](COC(=O)c1ccc(O)cc1)[C@@H](O)c1cc(OC)c(O)c(OC)c1 (relative stereo) | > 85% | > 85% | – |
| 36 µM | 19.9 µM | > 200 µM | 43.3 µM | CCO[C@@H](c1ccc(O)c(OC)c1)[C@@H](COC(=O)c1ccc(O)cc1)Oc1c(OC)cc([C@@H]2CC(=O)c3c(O)cc(O)cc3O2)cc1OC [QUIQUELIGNAN B] | > 85% | > 85% | – |
| – | 4.4 µM | 32.8 µM | – | Cc1c(C)c2c(c(C)c1O)CCC(C)(C(=O)O)O2 (stereo unspecified) [TROLOX] | – | – | – |
| 11.8 µM | 12.4 µM | > 200 µM | 26.9 µM | COc1cc([C@@H](O)[C@H](COC(=O)c2ccc(O)cc2)Oc2c(OC)cc(/C=C/COC(=O)c3ccc(O)cc3)cc2OC)cc(OC)c1O (relative stereo) | > 85% | > 85% | – |
| – | – | – | 75.4 µM | CC(=O)Oc1ccccc1C(=O)O [ASPIRIN] | – | – | – |
| 52.4 µM | 20.4 µM | > 200 µM | 55.2 µM | COc1cc([C@H](O)[C@H](COC(=O)c2ccc(O)cc2)Oc2c(OC)cc(/C=C/COC(=O)c3ccc(O)cc3)cc2OC)ccc1O (relative stereo) | > 85% | > 85% | – |
| 63.4 µM | 15.3 µM | > 200 µM | 49.4 µM | CCO[C@H](c1ccc(O)c(OC)c1)[C@@H](CO)Oc1c(OC)cc(-c2cc(=O)c3c(O)cc(O)cc3o2)cc1OC [QUIQUELIGNAN C] | > 85% | > 85% | – |
| – | 6.2 µM | 53.8 µM | – | COc1cc(C(=O)C(COC(=O)c2ccc(O)cc2)Oc2c(OC)cc([C@@H](O)[C@H](O)COC(=O)c3ccc(O)cc3)cc2OC)cc(OC)c1O (relative stereo) | – | – | – |
| – | 27.4 µM | > 200 µM | > 100 µM | CCO[C@@H](c1ccc(O)c(OC)c1)[C@H](CO)Oc1c(OC)cc([C@@H]2CC(=O)c3c(O)cc(O)cc3O2)cc1OC [QUIQUELIGNAN A] | – | – | – |

| Structure (SMILES) | IC50 [1] | IC50 [2] | IC50 [3] | IC50 [6] | viability at 24 h [4] | viability at 24 h [5] | Ratio IC50 [7] |
| --- | --- | --- | --- | --- | --- | --- | --- |
| O=c1c(O)c(-c2ccc(O)c(O)c2)oc2cc(O)cc(O)c12 [QUERCETIN] | 54.3 µM | – | – | – | – | – | – |
